Experimental data from ChEMBL document CHEMBL1150572, “Isolation and structures of haterumadioxins A and B, cytotoxic endoperoxides from the Okinawan sponge Plakortis lita” (J Nat Prod, 2001).
≈ marks a conversion by molar mass, not a printed value.

Assays:
[1] = system: HCT-15; test: Growth inhibition of human HCT15 cells; assay type: functional
[2] = system: HCT-116; test: Growth inhibition of human HCT116 cells; assay type: functional
[3] = system: NCI-H23; test: Growth inhibition of human NCI-H23 cells; assay type: functional
[4] = system: NCI-H226; test: Growth inhibition of human NCI-H226 cells; assay type: functional
[5] = system: NCI-H522; test: Growth inhibition of human NCI-H522 cells; assay type: functional
[6] = system: NCI-H460; test: Growth inhibition of human NCI-H460 cells; assay type: functional
[7] = system: A549; test: Growth inhibition of human A549 cells; assay type: functional
[8] = system: DMS-273; test: Growth inhibition of human DMS273 cells; assay type: functional
[9] = system: DMS-114; test: Growth inhibition of human DMS114 cells; assay type: functional
[10] = system: LOX IMVI; test: Growth inhibition of human LOXIMVI cells; assay type: functional
[11] = system: OVCAR-3; test: Growth inhibition of human OVCAR-3 cells; assay type: functional
[12] = system: OVCAR-4; test: Growth inhibition of human OVCAR4 cells; assay type: functional
[13] = system: OVCAR-5; test: Growth inhibition of human OVCAR5 cells; assay type: functional
[14] = system: OVCAR-8; test: Growth inhibition of human OVCAR8 cells; assay type: functional
[15] = system: SK-OV-3; test: Growth inhibition of human SKOV3 cells; assay type: functional
[16] = Growth inhibition of human RXF631L cells; assay type: functional; conditions: RXF 631
[17] = system: ACHN; test: Growth inhibition of human ACHN cells; assay type: functional
[18] = system: St-4; test: Growth inhibition of human St-4 cells; assay type: functional
[19] = Growth inhibition of human MKN1 cells; assay type: functional; conditions: MKN-1
[20] = system: MKN-7; test: Growth inhibition of human MKN7 cells; assay type: functional
[21] = system: MKN-28; test: Growth inhibition of human MKN28 cells; assay type: functional
[22] = system: MKN-45; test: Growth inhibition of human MKN45 cells; assay type: functional
[23] = system: MKN-74; test: Growth inhibition of human MKN74 cells; assay type: functional
[24] = system: DU-145; test: Growth inhibition of human DU145 cells; assay type: functional
[25] = system: PC-3; test: Growth inhibition of human PC3 cells; assay type: functional
[26] = system: P388; test: Cytotoxicity against mouse P388 cells; assay type: functional, cell-based
Method in brief: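 Murine P388 leukemia cells, 2 × 10^4 cells/mL, in RPMI-1640 with 10% FBS, 10 µM 2-hydroxyethyl disulfide and kanamycin (100 µg/mL). Samples were added in MeOH. Cells were incubated 4 days at 37 °C in humidified 5% CO2, then counted by MTT. IC50 (50% inhibition of cell growth) was read from the growth curve.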

[27] = Growth inhibition of human HBC4 cells; assay type: functional
[28] = Growth inhibition of human BSY1 cells; assay type: functional; conditions: BSY-1
[29] = Growth inhibition of human HBC5 cells; assay type: functional
[30] = system: MCF7; test: Growth inhibition of human MCF7 cells; assay type: functional
[31] = system: MDA-MB-231; test: Growth inhibition of human MDA-MB-231 cells; assay type: functional
[32] = system: U-251; test: Growth inhibition of human U251 cells; assay type: functional
[33] = system: SF-268; test: Growth inhibition of human SF268 cells; assay type: functional
[34] = system: SF-295; test: Growth inhibition of human SF295 cells; assay type: functional
[35] = system: SF-539; test: Growth inhibition of human SF539 cells; assay type: functional
[36] = system: SNB-75; test: Growth inhibition of human SNB75 cells; assay type: functional
[37] = system: SNB-78; test: Growth inhibition of human SNB78 cells; assay type: functional
[38] = system: HCC 2998; test: Growth inhibition of human HCC2998 cells; assay type: functional
[39] = system: KM12; test: Growth inhibition of human KM12 cells; assay type: functional
[40] = system: HT-29; test: Growth inhibition of human HT-29 cells; assay type: functional

**Q.** Which GI50 [1] does the source give for `CC/C=C/[C@H](CC)C[C@]1(CC)C=C(CC)[C@H](CC(=O)O)OO1` [HATERUMADIOXIN A] here?
**A.** The GI50 was 1700 nM.

**Q.** What about the GI50 [2] of the same molecule?
**A.** Its GI50 is 1550 nM.

**Q.** What about the GI50 [3] of the same molecule?
**A.** Its GI50 is 5500 nM.

**Q.** And the GI50 [4]?
**A.** The GI50 was 1780 nM.

**Q.** And the GI50 [5]?
**A.** Its GI50 is 1860 nM.

**Q.** What about the GI50 [6] of the same molecule?
**A.** Its GI50 is 1820 nM.

**Q.** What about the GI50 [7] of the same molecule?
**A.** Its GI50 is 1950 nM.

**Q.** What about the GI50 [8] of the same molecule?
**A.** Its GI50 is 1410 nM.

**Q.** And the GI50 [9]?
**A.** Its GI50 is 1480 nM.

**Q.** What about the GI50 [10] of the same molecule?
**A.** The GI50 was 100 nM.

**Q.** What about the GI50 [11] of the same molecule?
**A.** Its GI50 is 1550 nM.

**Q.** And the GI50 [12]?
**A.** The GI50 was 676 nM.

**Q.** And the GI50 [13]?
**A.** The GI50 was 1820 nM.

**Q.** And the GI50 [14]?
**A.** Its GI50 is 2140 nM.

**Q.** And the GI50 [15]?
**A.** The GI50 was 2000 nM.

**Q.** What about the GI50 [16] of the same molecule?
**A.** Its GI50 is 1700 nM.

**Q.** What about the GI50 [17] of the same molecule?
**A.** Its GI50 is 1170 nM.

**Q.** What about the GI50 [18] of the same molecule?
**A.** Its GI50 is 2090 nM.

**Q.** And the GI50 [19]?
**A.** The GI50 was 832 nM.

**Q.** And the GI50 [20]?
**A.** Its GI50 is 1910 nM.

**Q.** What about the GI50 [21] of the same molecule?
**A.** Its GI50 is 2240 nM.

**Q.** And the GI50 [22]?
**A.** The GI50 was 2040 nM.

**Q.** What about the GI50 [23] of the same molecule?
**A.** Its GI50 is 2190 nM.

**Q.** And the GI50 [24]?
**A.** The GI50 was 1700 nM.

**Q.** And the GI50 [25]?
**A.** The GI50 was 1910 nM.

**Q.** What about the IC50 [26] of the same molecule?
**A.** Its IC50 is 11 ng/mL (≈ 0.0354 µM).

**Q.** And the GI50 [27]?
**A.** The GI50 was 1170 nM.

**Q.** And the GI50 [28]?
**A.** The GI50 was 1780 nM.

**Q.** And the GI50 [29]?
**A.** Its GI50 is 1320 nM.

**Q.** What about the GI50 [30] of the same molecule?
**A.** The GI50 was 1740 nM.

**Q.** What about the GI50 [31] of the same molecule?
**A.** The GI50 was 1860 nM.

**Q.** And the GI50 [32]?
**A.** The GI50 was 1780 nM.

**Q.** What about the GI50 [33] of the same molecule?
**A.** Its GI50 is 1820 nM.

**Q.** What about the GI50 [34] of the same molecule?
**A.** Its GI50 is 1780 nM.

**Q.** And the GI50 [35]?
**A.** Its GI50 is 1820 nM.

**Q.** What about the GI50 [36] of the same molecule?
**A.** Its GI50 is 1660 nM.

**Q.** What about the GI50 [37] of the same molecule?
**A.** Its GI50 is 1860 nM.

**Q.** What about the GI50 [38] of the same molecule?
**A.** Its GI50 is 1910 nM.

**Q.** And the GI50 [39]?
**A.** Its GI50 is 1820 nM.

**Q.** And the GI50 [40]?
**A.** The GI50 was 1950 nM.

**Q.** For `CCCC[C@H](CC)C[C@]1(CC)C=C(CC)[C@H](CC(=O)O)OO1` [HATERUMADIOXIN B], which IC50 [26] is on record?
**A.** Its IC50 is 5.5 ng/mL (≈ 0.0176 µM).
